Results as given in ChEMBL document CHEMBL1126958, “Quinolinecarboxylic acids. 3. Synthesis and antibacterial evaluation of 2-substituted-7-oxo-2,3-dihydro-7H-pyrido[1,2,3-de] [1,4]benzothiazine-6-carboxylic acids related to rufloxacin” (J Med Chem, 1993).
≈ marks a conversion by molar mass, not a printed value.

Experiments:
[1] = Minimal inhibitory concentration against Shigella enteritidis strain; assay type: functional
Outline: (§1)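 Agar dilution on TSA agar; compounds added by 2-fold dilution to melted medium at 50 °C just before pouring. Organisms stored at –80 °C, diluted in peptonated water to 1–2 × 10^7 CFU, applied with multipoint inoculator. MIC = lowest concentration preventing visible growth after 24 h at 35 °C.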

Klebsiella pneumoniae = test: Minimal inhibitory concentration against Klebsiella pneumoniae ATCC 10031 strain; assay type: functional; outline: as §1
Pseudomonas aeruginosa = test: Minimal inhibitory concentration against Pseudomonas aeruginosa ATCC 9027 strain; assay type: functional; outline: as §1
Staphylococcus aureus = test: Minimal inhibitory concentration against […] aureus ATCC 6538 strain; assay type: functional; outline: as §1
Escherichia coli = test: Minimal inhibitory concentration against Escherichia coli ISF 432 strain; assay type: functional; outline: as §1
Enterobacter cloacae = test: Minimal inhibitory concentration against Enterobacter cloacae OMNFI174 strain; assay type: functional; outline: as §1
Proteus vulgaris = test: Minimal inhibitory concentration against Proteus vulgaris CNUR6 strain; assay type: functional; outline: as §1
Enterococcus faecalis = test: Minimal inhibitory concentration against Streptococcus faecalis LEP strain; assay type: functional; outline: as §1
[2] = Plasma concentration level in rat after 4 hours of oral administration at 50 mg/kg; assay type: ADME, organism-based; parameters: dose 50 mg/kg, route oral
Outline: (§2)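 Fasted male Wistar rats, three per group, single oral dose 50 mg/kg. Plasma taken at timed points, deproteinized with 70% perchloric acid, vortexed, centrifuged; supernatant analysed by HPLC, mobile-phase buffer 0.01 M KH2PO4 brought to pH 2.8 with phosphoric acid. Values as mean ± error over the group.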

[3] = Plasma concentration level in rat after 15 hours of oral administration at 50 mg/kg; assay type: ADME, organism-based; parameters: dose 50 mg/kg, route oral; outline: as §2
[4] = Urinary excretion in rat after 4-8 hours of oral administration at 50 mg/kg; assay type: ADME, organism-based; parameters: dose 50 mg/kg, route oral; settings: urine
Outline: (§3)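 Fasted male Wistar rats, three per group, dosed orally at 50 mg/kg. Urine collected over 0-4, 4-8 and 8-24 h, diluted 1:100 in ultrapure water, then treated with water and 70% perchloric acid, vortexed and centrifuged. Supernatant analysed by HPLC with pH 2.8 KH2PO4/phosphoric acid mobile phase. Result given as % of administered dose excreted.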

[5] = Plasma concentration level in rat after 1 hour of oral administration at 50 mg/kg; assay type: ADME, organism-based; parameters: dose 50 mg/kg, route oral; outline: as §2
[6] = Urinary excretion in rat after 8-24 hours of oral administration at 50 mg/kg; assay type: ADME, organism-based; parameters: dose 50 mg/kg, route oral; settings: urine; outline: as §3
[7] = Urinary excretion in rat after 0-4 hours of oral administration at 50 mg/kg; assay type: ADME, organism-based; parameters: dose 50 mg/kg, route oral; settings: urine; outline: as §3

Row | SMILES | MIC [1] | MIC (Klebsiella pneumoniae) | MIC (Pseudomonas aeruginosa) | MIC (Staphylococcus aureus) | MIC (Escherichia coli) | MIC (Enterobacter cloacae) | MIC (Proteus vulgaris) | MIC (Enterococcus faecalis) | concentration at 4 h [2] | concentration at 15 h [3] | dose excreted [4] | concentration at 1 h [5] | dose excreted [6] | dose excreted [7]
1 | CC1Cn2cc(C(=O)O)c(=O)c3cc(F)c(N4CCN(Cc5ccc(F)cc5F)CC4)c(c32)S1 (stereo unspecified) | > 64 µg/mL | > 64 µg/mL | > 64 µg/mL | 32 µg/mL (≈ 65.4 µM) | 8 µg/mL (≈ 16.3 µM) | > 64 µg/mL | > 64 µg/mL | 64 µg/mL (≈ 131 µM) | – | – | – | – | – | –
2 | O=C(O)c1cn2c3c(c(Cl)c(F)cc3c1=O)SC(c1cccc(F)c1)C2 (stereo unspecified) | > 64 µg/mL | 2 µg/mL (≈ 5.08 µM) | > 64 µg/mL | 2 µg/mL (≈ 5.08 µM) | 2 µg/mL (≈ 5.08 µM) | > 64 µg/mL | > 64 µg/mL | 32 µg/mL (≈ 81.3 µM) | – | – | – | – | – | –
3 | CC1Cn2cc(C(=O)O)c(=O)c3cc(F)c(N4CCN(C)CC4)c(c32)S1 (stereo unspecified) | 2 µg/mL (≈ 5.3 µM) | 0.25 µg/mL (≈ 0.662 µM) | 16 µg/mL (≈ 42.4 µM) | 1 µg/mL (≈ 2.65 µM) | 0.25 µg/mL (≈ 0.662 µM) | 4 µg/mL (≈ 10.6 µM) | 32 µg/mL (≈ 84.8 µM) | 32 µg/mL (≈ 84.8 µM) | 7610 ng/mL | 270 ng/mL | 2.59% | 14100 ng/mL | 5.17% | 1.5%
4 | CC1Cn2cc(C(=O)O)c(=O)c3cc(F)c(Cl)c(c32)S1 (stereo unspecified) | 4 µg/mL (≈ 12.7 µM) | 8 µg/mL (≈ 25.5 µM) | 32 µg/mL (≈ 102 µM) | 2 µg/mL (≈ 6.37 µM) | 0.12 µg/mL (≈ 0.382 µM) | 2 µg/mL (≈ 6.37 µM) | > 64 µg/mL | 32 µg/mL (≈ 102 µM) | – | – | – | – | – | –
5 | CC1Cn2cc(C(=O)O)c(=O)c3cc(F)c(N4CCN(Cc5cccc(F)c5)CC4)c(c32)S1 (stereo unspecified) | > 64 µg/mL | > 64 µg/mL | > 64 µg/mL | 32 µg/mL (≈ 67.9 µM) | 16 µg/mL (≈ 33.9 µM) | > 64 µg/mL | > 64 µg/mL | > 64 µg/mL | – | – | – | – | – | –
6 | CC1CN(c2c(F)cc3c(=O)c(C(=O)O)cn4c3c2SC(C)C4)CC(C)N1 (stereo unspecified) | 4 µg/mL (≈ 10.2 µM) | 0.25 µg/mL (≈ 0.639 µM) | 32 µg/mL (≈ 81.7 µM) | 4 µg/mL (≈ 10.2 µM) | 0.25 µg/mL (≈ 0.639 µM) | 4 µg/mL (≈ 10.2 µM) | > 64 µg/mL | 64 µg/mL (≈ 163 µM) | – | – | – | – | – | –
7 | CC1Cn2cc(C(=O)O)c(=O)c3cc(F)c(N4CCN(S(=O)(=O)c5ccc(F)cc5)CC4)c(c32)S1 (stereo unspecified) | 8 µg/mL (≈ 15.3 µM) | 1 µg/mL (≈ 1.92 µM) | > 64 µg/mL | 4 µg/mL (≈ 7.67 µM) | 2 µg/mL (≈ 3.83 µM) | 8 µg/mL (≈ 15.3 µM) | > 64 µg/mL | 16 µg/mL (≈ 30.7 µM) | – | – | – | – | – | –
8 | CCNCC1CCN(c2c(F)cc3c(=O)c(C(=O)O)cn4c3c2SC(C)C4)C1 (stereo unspecified) | 8 µg/mL (≈ 19.7 µM) | 0.25 µg/mL (≈ 0.617 µM) | > 64 µg/mL | 4 µg/mL (≈ 9.86 µM) | 0.25 µg/mL (≈ 0.617 µM) | 8 µg/mL (≈ 19.7 µM) | > 64 µg/mL | 16 µg/mL (≈ 39.5 µM) | – | – | – | – | – | –
9 | CC1Cn2cc(C(=O)O)c(=O)c3cc(F)c(N4CCN(c5ccccn5)CC4)c(c32)S1 (stereo unspecified) | > 64 µg/mL | 2 µg/mL (≈ 4.54 µM) | > 64 µg/mL | 0.5 µg/mL (≈ 1.14 µM) | 1 µg/mL (≈ 2.27 µM) | > 64 µg/mL | > 64 µg/mL | 2 µg/mL (≈ 4.54 µM) | – | – | – | – | – | –
10 | O=C(O)c1cn2c3c(c(N4CCNCC4)c(F)cc3c1=O)SC(c1ccc(F)cc1)C2 (stereo unspecified) | 32 µg/mL (≈ 72.2 µM) | 16 µg/mL (≈ 36.1 µM) | > 64 µg/mL | 16 µg/mL (≈ 36.1 µM) | 2 µg/mL (≈ 4.51 µM) | 32 µg/mL (≈ 72.2 µM) | > 64 µg/mL | 16 µg/mL (≈ 36.1 µM) | – | – | – | – | – | –
11 | CC1Cn2cc(C(=O)O)c(=O)c3cc(F)c(N4CCN(c5ccc(F)cc5)CC4)c(c32)S1 (stereo unspecified) | > 64 µg/mL | > 64 µg/mL | > 64 µg/mL | 8 µg/mL (≈ 17.5 µM) | 8 µg/mL (≈ 17.5 µM) | > 64 µg/mL | > 64 µg/mL | 4 µg/mL (≈ 8.74 µM) | – | – | – | – | – | –
12 | CC1Cn2cc(C(=O)O)c(=O)c3cc(F)c(N4CCCNCC4)c(c32)S1 (stereo unspecified) | 32 µg/mL (≈ 84.8 µM) | 1 µg/mL (≈ 2.65 µM) | > 64 µg/mL | 2 µg/mL (≈ 5.3 µM) | 4 µg/mL (≈ 10.6 µM) | 8 µg/mL (≈ 21.2 µM) | 64 µg/mL (≈ 170 µM) | 32 µg/mL (≈ 84.8 µM) | – | – | – | – | – | –
13 | CC1Cn2cc(C(=O)O)c(=O)c3cc(F)c(N4CCNCC4)c(c32)S1 (stereo unspecified) | 8 µg/mL (≈ 22 µM) | 2 µg/mL (≈ 5.5 µM) | 64 µg/mL (≈ 176 µM) | 8 µg/mL (≈ 22 µM) | 0.25 µg/mL (≈ 0.688 µM) | 16 µg/mL (≈ 44 µM) | > 64 µg/mL | > 64 µg/mL | – | – | 1.92% | – | 3.12% | 0.37%
14 | CC1Cn2cc(C(=O)O)c(=O)c3cc(F)c(N4CCCC4)c(c32)S1 (stereo unspecified) | 16 µg/mL (≈ 45.9 µM) | 2 µg/mL (≈ 5.74 µM) | > 64 µg/mL | 2 µg/mL (≈ 5.74 µM) | 0.25 µg/mL (≈ 0.718 µM) | 16 µg/mL (≈ 45.9 µM) | > 64 µg/mL | 32 µg/mL (≈ 91.8 µM) | – | – | – | – | – | –
15 | CC1Cn2cc(C(=O)O)c(=O)c3cc(F)c(-n4ccnc4)c(c32)S1 (stereo unspecified) | 4 µg/mL (≈ 11.6 µM) | 0.25 µg/mL (≈ 0.724 µM) | 64 µg/mL (≈ 185 µM) | 16 µg/mL (≈ 46.3 µM) | 0.12 µg/mL (≈ 0.347 µM) | 16 µg/mL (≈ 46.3 µM) | > 64 µg/mL | 32 µg/mL (≈ 92.7 µM) | – | – | – | – | – | –
16 | O=C(O)c1cn2c3c(c(Cl)c(F)cc3c1=O)SC(c1ccc(F)cc1)C2 (stereo unspecified) | > 64 µg/mL | 0.25 µg/mL (≈ 0.635 µM) | > 64 µg/mL | 4 µg/mL (≈ 10.2 µM) | 0.25 µg/mL (≈ 0.635 µM) | 8 µg/mL (≈ 20.3 µM) | > 64 µg/mL | 8 µg/mL (≈ 20.3 µM) | – | – | – | – | – | –
17 | CN1CCN(c2c(F)cc3c(=O)c(C(=O)O)cn4c3c2SC(c2ccc(F)cc2)C4)CC1 (stereo unspecified) | 64 µg/mL (≈ 140 µM) | > 64 µg/mL | > 64 µg/mL | 16 µg/mL (≈ 35 µM) | 8 µg/mL (≈ 17.5 µM) | 32 µg/mL (≈ 69.9 µM) | > 64 µg/mL | 64 µg/mL (≈ 140 µM) | – | – | – | – | – | –
18 | CC1Cn2cc(C(=O)O)c(=O)c3cc(F)c(N4CCN(Cc5ccccc5C(F)(F)F)CC4)c(c32)S1 (stereo unspecified) | > 64 µg/mL | 8 µg/mL (≈ 15.3 µM) | > 64 µg/mL | > 64 µg/mL | 8 µg/mL (≈ 15.3 µM) | > 64 µg/mL | > 64 µg/mL | > 64 µg/mL | – | – | – | – | – | –
19 | O=C(O)c1cn2c3c(c(Cl)c(F)cc3c1=O)SC(c1ccccc1F)C2 (stereo unspecified) | > 64 µg/mL | 0.5 µg/mL (≈ 1.27 µM) | > 64 µg/mL | 8 µg/mL (≈ 20.3 µM) | 0.5 µg/mL (≈ 1.27 µM) | > 64 µg/mL | > 64 µg/mL | 4 µg/mL (≈ 10.2 µM) | – | – | – | – | – | –
20 | O=C(O)c1cn2c3c(c(N4CCNCC4)c(F)cc3c1=O)SCC2 | – | – | – | – | – | – | – | – | – | – | 5.59% | – | 11.5% | 2.73%
21 | CC1Cn2cc(C(=O)O)c(=O)c3cc(F)c(N4CCN(C=O)CC4)c(c32)S1 (stereo unspecified) | 1 µg/mL (≈ 2.55 µM) | 0.5 µg/mL (≈ 1.28 µM) | 32 µg/mL (≈ 81.8 µM) | 16 µg/mL (≈ 40.9 µM) | 0.5 µg/mL (≈ 1.28 µM) | 1 µg/mL (≈ 2.55 µM) | 64 µg/mL (≈ 164 µM) | 64 µg/mL (≈ 164 µM) | – | – | – | – | – | –
22 | CN1CCN(c2c(F)cc3c(=O)c(C(=O)O)cn4c3c2SCC4)CC1 [RUFLOXACIN] | 2 µg/mL (≈ 5.5 µM) | 0.12 µg/mL (≈ 0.33 µM) | 8 µg/mL (≈ 22 µM) | 1 µg/mL (≈ 2.75 µM) | 0.25 µg/mL (≈ 0.688 µM) | 2 µg/mL (≈ 5.5 µM) | 4 µg/mL (≈ 11 µM) | 16 µg/mL (≈ 44 µM) | 4430 ng/mL | 410 ng/mL | 10.5% | 7740 ng/mL | 15.6% | 2.18%
